Bioassay records deposited in PubChem by Broad Institute.
S100A4 MyoIIA – inhibitors of human S100A4 binding to myosin IIA peptide; P26447; S100A4/TAMRA-MyoIIA peptide fluorescence polarization; inhibition, % at 10.7 µM; actives 0.14% (n = 360,000); AID 652163;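 active = mean inhibition of at least 70% across replicates, with every replicate also reaching that level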
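Assay system: human S100A4 monomer with TAMRA-labelled myosin IIA peptide / Buffer or medium: Calcium-containing HEPES buffer, pH 7.2 / Reagent: TAMRA-labelled myosin IIA heavy-chain peptide probe, 5 nM / Compound: one dose per compound / Timing: polarization read 5 min after assay mix addition, stable 5–60 min / Benchmarks: neutral control DMSO, positive control TFP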
ERAP1 inh – blocks human ERAP1 aminopeptidase activity | recombinant ERAP1, Leu-AMC fluorescence, 60 min | AID 652197 | actives 0.15% (n = 340,000) | inhibition, % at 10.7 µM | Q9NZ08;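 active = mean replicate inhibition of at least 30%, or all replicates individually reaching that 30% level; inactive = mean below 30% and not every replicate reaching it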;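 note: 0% = neutral control wells and 100% = L-leucinethiol positive control wells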
ERp5 inh – ERp5 (human) disulfide isomerase inhibition; ERp5 insulin aggregation, absorbance 650 nm, 90 min; inhibition, % at 9.99 µM; actives 0.05% (n = 350,000);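 active = mean replicate inhibition above about 25%, with every replicate also reaching it, limit read from the data, passing the limit was not always enough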
Target sequence (Q15084 whole entry, looked up): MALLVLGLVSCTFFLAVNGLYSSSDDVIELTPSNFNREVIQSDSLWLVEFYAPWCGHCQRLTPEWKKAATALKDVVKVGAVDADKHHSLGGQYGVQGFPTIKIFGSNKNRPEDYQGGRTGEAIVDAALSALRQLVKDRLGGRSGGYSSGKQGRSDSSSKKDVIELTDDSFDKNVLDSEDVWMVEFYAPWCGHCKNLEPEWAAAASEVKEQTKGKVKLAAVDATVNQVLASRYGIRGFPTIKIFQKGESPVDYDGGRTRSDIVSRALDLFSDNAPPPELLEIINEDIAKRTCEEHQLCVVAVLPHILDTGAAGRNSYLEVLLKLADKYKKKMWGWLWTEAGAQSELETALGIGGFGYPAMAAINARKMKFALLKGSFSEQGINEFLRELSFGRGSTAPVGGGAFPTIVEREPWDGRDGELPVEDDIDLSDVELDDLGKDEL
FGF22 binding-1 – binders of recombinant human FGF22 by thermal shift; SYPRO orange fluorescence; percent of sucrose octasulfate shift, DMSO zero; activity (Tm shift, normalised), % at 9.99 µM; AID 651658; Q9HCT0; actives 1.5% (n = 340,000);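 active = mean Tm shift, scaled 0 neutral to 100 positive control, at about 1.3% or above, every replicate too, limit read from the data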
Target sequence (Q9HCT0 whole entry, looked up): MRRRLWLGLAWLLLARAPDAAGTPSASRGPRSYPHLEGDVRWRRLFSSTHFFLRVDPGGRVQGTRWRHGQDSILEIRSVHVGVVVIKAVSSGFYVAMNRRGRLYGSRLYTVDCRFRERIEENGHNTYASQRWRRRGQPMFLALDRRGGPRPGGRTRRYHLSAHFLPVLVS
PDI turbidity – blocks human protein disulfide isomerase activity | P07237 | PDI insulin aggregation turbidity, A650, 90 min | inhibition, % at 10 µM | actives 0.052% (n = 350,000) | AID 588391;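 active = mean inhibition across replicates of 30% or more, whatever share of single replicates reach that level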
FGF22 binding-2 – binds human FGF22 shifting its melting temperature. thermal shift activity, °C (ΔTm) at 38 µM. actives 2% (n = 1,000). AID 720646. recombinant FGF22 thermal shift, SYPRO orange fluorescence. shares compounds with FGF22 binding-1;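 active = fitted rise in melting shift crosses a set limit at or below the top valid dose tested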
FGF22 TSA DP – binds human FGF22 shifting its melting temperature; shares compounds with FGF22 binding-1; Thermal shift assay, SYPRO orange, melting temperature shift; Tm shift (activity), % at 38 µM; 50 tested, under 10 active; AID 743017;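 active = compounds whose fitted dose curve of melting temperature shift rises past a set threshold within the tested doses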
TSA no protein – shows thermal shift signal without protein, FGF22 counter-screen; AID 743019; shares compounds with FGF22 binding-1; compound-only SYPRO orange thermal shift counter-screen, no protein; AC50, µM (top dose mostly 38 µM); actives 2% (n = 1,000);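 active = rising signal whose fitted curve reaches the 0.54 level within the top valid dose, showing a melting point, actives reach about 13 µM in these data; inactive = the rest, including activity in the opposite direction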; note: value is where the raw curve crosses a fixed level and not half-maximal
The depositor's hits bear a star; i = inactive; nt = not tested or not shown; [ ] = another dose, or the depositor's remark. Shown is part of a subset that was picked to be rich in hits.

SMILES	S100A4 MyoIIA	ERAP1 inh	ERp5 inh	FGF22 binding-1	PDI turbidity	FGF22 binding-2	TSA no protein	others
Cc1cc(C(=O)O/N=C(\N)c2ccncc2)ccc1[N+](=O)[O-]	-6	nt	21	18*	-6	0.21	i
Cn1ccsc1=NC(=O)c1ccc([N+](=O)[O-])o1	-4	-3	4	0	15	nt	nt
CCC(=O)Nc1nc(C)c(-c2csc(Nc3ccccn3)n2)s1	-31	0	7	1.6*	-2	nt	i
O=C1C=C(NC2CCCC2)CC(c2ccccc2)C1 (configuration not stated)	-5	-2	-7	0	17	nt	nt
O=C(C[C@H]1C[C@H]2c3cc(NC(=O)NC4CCCC4)ccc3O[C@H]2[C@@H](CO)O1)NCCN1CCCCC1	15	-3	2	19*	nt	-0.01[42 µM]	i
C[C@@H]1CN([C@H](C)CO)C(=O)Cc2cc(N(C)C)ccc2O[C@@H]1CN(C)Cc1ccc(Cl)c(Cl)c1	-7	1	-2	40*	nt	nt	i
COc1ccccc1-c1oc2ccccc2c1C#CCCO	nt	nt	nt	nt	-2	nt	nt
CCCNC(=O)N1CC2(C1)[C@@H](c1ccccc1)[C@@H](CO)N2C(=O)c1ccncc1	10	1	1	0	nt	nt	nt
O=C(Nc1ccc(S(=O)(=O)N2CCCC2)cc1)c1cccs1	-2	0	-1	2.1*	-3	-0.65	i	FGF22 TSA DP=0
NC(=O)c1cccnc1Nc1ccccc1F	13	-4	-1	1.4*	-10	0.11	i
C[C@H]1CN([C@@H](C)CO)C(=O)c2cc(NS(=O)(=O)c3ccccc3)ccc2O[C@@H]1CN(C)Cc1ccc(C(=O)O)cc1	-3	0	5	1.3*	nt	0.095	i
COc1cccc(NC(=O)N[C@H]2C=C[C@@H](CC(=O)N3CCN(C)CC3)O[C@H]2CO)c1	-5	1	1	2.3*	nt	0.12[42 µM]	i
N#Cc1cccc(NC(=O)c2ccc(S(=O)(=O)N3CCOCC3)cc2)c1	-6	3	7	2.7*	6	0.11	i
Cc1cc(C(=O)Nc2cccc3c2O[C@@H](CN(C)C(=O)NC2CCCCC2)[C@@H](C)CN([C@H](C)CO)C3=O)n(C)n1	2	1	3	32*	nt	0.009	i
O=C1C2C(C(=O)N1CCc1ccccc1)C1C=CC2C12CC2 (configuration not stated)	7	-3	-5	2.5*	1	0.13	i
CC1O[C@@H](O[C@H](C)CC/C=C/C(=O)O)C(O)C[C@H]1O (some centres not stated)	17	nt	-6	0	0	nt	nt
C[C@H](CO)N1C[C@H](C)[C@@H](CN(C)CC2CC2)Oc2ccc(NS(=O)(=O)c3cccs3)cc2C1=O	8	-1	-3	5.2*	nt	0.096[42 µM]	i
CCO[C@H]1OC(C(=O)N2CCN(Cc3ccc4c(c3)OCO4)CC2)=C[C@@H](c2ccc3c(c2)OCO3)[C@@H]1CCCO	-3	0	0	-1	-1	nt	nt
CN1CCN(C(=O)C[C@@H]2CC[C@H]3[C@@H](COC[C@H](O)CN3CC3CCCCC3)O2)CC1	3	1	-1	24*	nt	0.1	i
Cc1cccc(C)c1OCCNC(=O)c1ccc2ccccc2n1	-8	7	1	0	-9	nt	nt
O=C(O)c1ccccc1Nc1ccc([N+](=O)[O-])cc1	3	0	-2	1.7*	-2	0.34	i
C[C@H](CO)N1C[C@H](C)[C@H](CN(C)Cc2ccc3c(c2)OCO3)OCCCC[C@H](C)Oc2ccc(NS(=O)(=O)c3ccccc3)cc2C1=O	-9	-4	2	nt	nt	nt	nt
O=C(CSc1nnnn1-c1ccccc1)N1N=CCC1c1ccccc1 (configuration not stated)	nt	nt	nt	nt	5	nt	nt
CS(=O)(=O)N1CCCCN2[C@H](CO)[C@H](c3ccc(C#Cc4ccccn4)cc3)[C@@H]2C1	10	0	2	1.5*	nt	0.16[42 µM]	i
COc1ccc(C(=O)OCC(=O)Nc2ccccc2)cc1[N+](=O)[O-]	8	1	2	0	-4	nt	nt
SMILES	S100A4 MyoIIA	ERAP1 inh	ERp5 inh	FGF22 binding-1	PDI turbidity	FGF22 binding-2	TSA no protein	others
N#CCc1nn(-c2ccccc2)c2ncnc(N)c12	2	0	0	1.5*	8	-0.003	i
C[C@H]1CN([C@@H](C)CO)C(=O)c2cc(NC(=O)CCN3CCOCC3)ccc2O[C@H]1CN(C)C(=O)NC1CCCCC1	0	0	0	3.5*	nt	0.15[42 µM]	i
S=C(NCCSCc1ccccc1Cl)Nc1ccccc1	nt	nt	nt	nt	3	nt	nt
COc1ccc(/C=N/Nc2nc(N3CCCC3)nc(N3CCCC3)n2)cc1	-3	1	-2	0	2	nt	nt
O=C(NN=Cc1ccccc1Cl)c1ccccc1	-5	-2	0	0	0	nt	nt
CCN(Cc1ccc(OC)c(F)c1)C(=O)CCl	-5	3	4	0	-2	nt	nt
COc1ccc(C(C(=O)NC2CCCCC2)n2c(=O)c(-c3cc4ccccc4[nH]3)nc3ccccc32)cc1 (configuration not stated)	-4	nt	-2	0	nt	nt	nt
O=C(NCC1CC1)c1onc(CSc2ccc(F)cc2)c1C(=O)NCC1CC1	-2	1	3	37*	-4	-0.12	11µM*
O=C(C[C@H]1C[C@@H]2c3cc(NC(=O)NC4CCCC4)ccc3O[C@@H]2[C@H](CO)O1)NC1CCCC1	-2	1	-5	1.4*	nt	-0.15	i
CCOC(=O)c1ccc(N2C(=O)C3CC=CCC3C2=O)cc1 (configuration not stated)	-1	2	0	nt	16	nt	nt
CCOc1ccc2nc(Cl)c(CN(C(C)=O)C3CCCCC3)cc2c1	4	0	-8	0	4	nt	nt
COc1ccc(S(=O)(=O)N/N=c2\oc3c(OC)cccc3cc2S(=O)(=O)c2ccc(C)cc2)cc1OC	2	-1	-8	1.7*	1	-0.042	i
CC(C)(O)C#Cc1ccc([C@H]2[C@@H](CO)N3CCCCN(C(=O)c4cccnc4)C[C@@H]23)cc1	11	0	-11	0	nt	nt	nt
COc1ccccc1CCc1nnc(CCC(=O)NCC(C)Oc2cccnc2)o1 (configuration not stated)	14	-8	0	0	-4	nt	nt
C[C@@H]1CCCCO[C@H](CN(C)C(=O)C2CCCCC2)[C@H](C)CN([C@H](C)CO)C(=O)c2cc(NS(C)(=O)=O)ccc2O1	9	-1	5	1.7*	nt	-0.1	i
